Measured values taken from publication PMC8682075 (Biochimie, 2020).
Like-named read-outs stand apart in the source and are kept apart here.

How the values were obtained:
[1] = target: T1, MMUT (methylmalonyl-CoA mutase) (Homo sapiens, UniProt P22033); assay: Coupled thiokinase/DTNB spectrophotometric MMUT activity assay; assay type: biochemical
T1 sequence (P22033 33-750): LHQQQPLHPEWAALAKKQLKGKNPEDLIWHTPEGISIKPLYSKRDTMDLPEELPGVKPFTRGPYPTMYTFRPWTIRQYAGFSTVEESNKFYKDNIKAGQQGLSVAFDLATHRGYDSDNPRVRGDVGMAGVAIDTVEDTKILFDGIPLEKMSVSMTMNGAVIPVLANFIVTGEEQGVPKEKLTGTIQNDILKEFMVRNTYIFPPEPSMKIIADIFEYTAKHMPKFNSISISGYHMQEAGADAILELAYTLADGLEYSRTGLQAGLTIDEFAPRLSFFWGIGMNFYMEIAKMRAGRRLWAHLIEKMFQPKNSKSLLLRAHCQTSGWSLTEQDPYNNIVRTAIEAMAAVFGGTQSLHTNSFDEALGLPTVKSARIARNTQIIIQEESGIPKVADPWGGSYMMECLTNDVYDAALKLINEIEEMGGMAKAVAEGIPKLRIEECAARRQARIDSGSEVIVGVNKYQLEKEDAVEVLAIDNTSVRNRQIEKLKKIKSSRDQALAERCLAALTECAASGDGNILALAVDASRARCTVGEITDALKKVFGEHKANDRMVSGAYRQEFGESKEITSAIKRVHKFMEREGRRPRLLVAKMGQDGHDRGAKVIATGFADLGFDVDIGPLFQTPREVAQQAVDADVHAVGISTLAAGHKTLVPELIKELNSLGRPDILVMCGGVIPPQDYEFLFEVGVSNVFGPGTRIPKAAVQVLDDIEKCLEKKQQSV
Procedure, shortened: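 In the coupled kinetic assay, succinyl-CoA was converted by thiokinase to CoA, which was detected spectrophotometrically with DTNB. C-terminally His-tagged MMUT was at 10 nM. Enzymatically made (R)-methylmalonyl-CoA was fixed at 4 mM. Adenosylated cofactor was varied per cofactor, from 0.031 μM at lowest to 12 μM at highest. K_M,app and k_cat come from ≥5 replicates over ≥2 independent experiments and two biological samples.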

[2] = target: T1, MMUT (methylmalonyl-CoA mutase); settings: cited from earlier work
[3] = target: T1, MMUT (methylmalonyl-CoA mutase); settings: read-out: KM, app; previously reported value ref 57; cited from earlier work
[4] = tested on: MMUT variants G648D, V633G, G717V, P86L, Y100C, Y231N; assay: Activity screen; assay type: biochemical, human; settings: cobamide 1 μM, variants 0.1 μM (G717V 1 μM), 30 minutes
Procedure, shortened: (§1)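 At 30 °C, reaction was started with thiokinase, MgCl₂, ADP and methylmalonyl-CoA. Final levels were cofactor 1 μM and (R)-methylmalonyl-CoA 2 mM. Enzyme was WT 0.01 μM, G717V 1 μM, other variants 0.1 μM. After 30 min, an aliquot went into 2.5 mM DTNB; CoA was taken from A412 (ε 14,150 M⁻¹ cm⁻¹).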

[5] = target: T1, MMUT (methylmalonyl-CoA mutase); assay: Cobamide equilibrium binding by quenching of intrinsic protein fluorescence; settings: MMUT 0.2 μM, fluorescence quenching
Procedure, shortened: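 Fluorescence quenching used MMUT at 0.2 μM, from N-terminal His-tag (E. coli BL21(DE3)pLysS) and C-terminal His-tag preparations. Adenosylated cofactor was titrated at 0.19–2.5 μM or 0.23–2.5 μM, depending on cofactor class. Plate-reader excitation/emission was 282/340 nm. Kd came from a quadratic fit allowing for ligand depletion. Values were averaged over ≥5 technical replicates from ≥2 independent experiments.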

MMUT WT = target: T2, MMUT WT (Homo sapiens, UniProt P22033); assay: Activity screen; assay type: biochemical; settings: cobamide 1 μM, MMUT WT 0.01 μM, 30 minutes
T2 sequence (P22033 33-750): T1 sequence (P22033 33-750)
Procedure, shortened: as §1

## C/C1=C2/[N-][C@H]([C@H](CC(N)=O)[C@@]2(C)CCC(=O)NC[C@@H](C)OP(=O)([O-])O[C@H]2[C@@H](O)[C@@H](n3cnc4cc(C)c(C)cc43)O[C@@H]2CO)[C@]2(C)N=C(/C(C)=C3N=C(/C=C4N=C1[C@@H](CCC(N)=O)C\4(C)C)[C@@H](CCC(N)=O)[C@]\3(C)CC(N)=O)[C@@H](CCC(N)=O)[C@]2(C)CC(N)=O.[CH2-][C@H]1O[C@@H](n2cnc3c(N)ncnc32)[C@H](O)[C@@H]1O.[Co] [AdoCbl, adenosylcobalamin, reference compound]
[1]; coupled spectrophotometric assay
  MMUT activity with the cobamide (in words): active
[1]; read-out: KM, app, methylmalonyl-CoA 4 mM, MMUT 10 nM
  Km: 0.04 ± 0.02 µM
[2]; previous study of MMUT ref 49
  Kd: 40 nM
[2]; previous study of MMUT ref 50
  Kd: 270 ± 110 nM
[3]
  Km: 0.05 µM
[4]
  activity of MMUT variants with the cobamide (in words): significantly reduced specific activity
[5]
  Kd: 80 ± 30 nM
MMUT WT
  activity of WT MMUT with the cobamide (in words): active
